# According to ChEMBL document CHEMBL5696444 (Nat Commun, 2017):
# Key:
# [1] = tested on: HCT-116; assay: Induction of cell cycle arrest in human HCT-116 cells assessed as S phase at 5 uM incubated for 24 hrs by flow cytometry analysis (Rvb=46.4%); assay type: functional
# [2] = tested on: HCT-116; assay: Induction of cell cycle arrest in human HCT-116 cells assessed as sub G0/G1 phase at 1 uM incubated for 24 hrs by flow cytometry analysis (Rvb=2.5%); assay type: functional
# [3] = tested on: HCT-116; assay: Induction of apoptosis in human HCT-116 cells assessed as viable cells at 10 uM incubated for > 6 hrs by annexin V/PI staining based analysis (Rvb=90.04%); assay type: functional; details: read-out: Activity
# [4] = molecular target: Dual specificity protein kinase CLK1 (Homo sapiens) (UniProt P49759); assay: Inhibition of CLK (unknown origin) in human HCT-116 cells assessed as induction in alternative splicing effect in MRPS10-GUCA1B level incubated for 6 hrs by RT-PCR analysis; assay type: cell-based; details: dose 0.2-5 µM
# Procedure, shortened: (§1)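 Cells exposed to graded T3 concentrations for 6 h (chosen to avoid cytotoxicity), with a DMSO vehicle control. Total RNA was reverse-transcribed with oligo-dT primers. Targeted splice or conjoined-gene products were quantified by real-time qPCR or by targeted next-generation sequencing. Conjoined-gene isoform expression was normalized to a sequenced housekeeping gene.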
# [5] = tested on: HCT-116; assay: Induction of apoptosis in human HCT-116 cells assessed as early apoptosis at 5 uM incubated for > 6 hrs by annexin V/PI staining based analysis (Rvb=3.29%); assay type: functional
# [6] = molecular target: Dual specificity tyrosine-phosphorylation-regulated kinase 4 (Homo sapiens) (UniProt Q9NR20); assay: Inhibition of DYRK4 (unknown origin) at 123 nM in the presence of ATP by Kinome scan method relative to control; details: time > 6.0 hrs
# [7] = molecular target: cAMP-dependent protein kinase catalytic subunit alpha (Homo sapiens) (UniProt P17612); assay: Inhibition of PRKACA (unknown origin) at 100 nM in the presence of ATP by Kinome scan method relative to control
# [8] = tested on: HCT-116; assay: Induction of cell cycle arrest in human HCT-116 cells assessed as sub G0/G1 phase at 5 uM incubated for 24 hrs by flow cytometry analysis (Rvb=2.5%); assay type: functional
# [9] = molecular target: Dual specificity protein kinase CLK1 (Homo sapiens) (UniProt P49759); assay: Inhibition of CLK (unknown origin) in human HCT-116 cells assessed as induction in alternative splicing effect in CDC6-RARA level incubated for 6 hrs by RT-PCR analysis; assay type: cell-based; details: dose 0.2-5 µM; procedure, shortened: as §1
# [10] = molecular target: Serine/threonine-protein kinase Nek1 (Homo sapiens) (UniProt Q96PY6); assay: Inhibition of NEK1 (unknown origin) at 100 nM in the presence of ATP by Kinome scan method relative to control
# [11] = tested on: HCT-116; assay: Induction of apoptosis in human HCT-116 cells assessed as viable cells at 1 uM incubated for > 6 hrs by annexin V/PI staining based analysis (Rvb=90.04%); assay type: functional; details: read-out: Activity
# [12] = molecular target: CDK7/Cyclin H/MNAT1 (Homo sapiens) (UniProt P51946+P50613+P51948); assay: Inhibition of CDK7/cyclin H/MNAT1 (unknown origin) at 100 nM in the presence of ATP by Kinome scan method relative to control; assay type: protein-complex assay
# [13] = molecular target: Mitogen-activated protein kinase 1 (Homo sapiens) (UniProt P28482); assay: Inhibition of MAPK1 (unknown origin) at 100 nM in the presence of ATP by Kinome scan method relative to control
# [14] = tested on: HCT-116; assay: Induction of cell cycle arrest in human HCT-116 cells assessed as G2/M phase at 0.5 uM incubated for 6 hrs by flow cytometry analysis (Rvb=25.8%); assay type: functional
# [15] = molecular target: Aurora kinase A (Homo sapiens) (UniProt O14965); assay: Inhibition of AURKA (unknown origin) at 100 nM in the presence of ATP by Kinome scan method relative to control
# [16] = molecular target: PI3-kinase p110-alpha/p85-alpha (Homo sapiens) (UniProt P27986+P42336); assay: Inhibition of PIK3CA/PIK3R1 (unknown origin) at 100 nM in the presence of ATP by Kinome scan method relative to control; assay type: protein-complex assay
# [17] = molecular target: Interleukin-1 receptor-associated kinase 4 (Homo sapiens) (UniProt Q9NWZ3); assay: Inhibition of IRAK4 (unknown origin) at 100 nM in the presence of ATP by Kinome scan method relative to control
# [18] = Stability of compound in tissue culture medium assessed as remaining parent compound at 5.44 uM incubated for 6 hrs; assay type: physicochemical; details: read-out: Stability
# [19] = molecular target: Dual specificity protein kinase CLK3 (Homo sapiens) (UniProt P49761); assay: Inhibition of CLK3 (unknown origin) at 123 nM in the presence of ATP by Kinome scan method relative to control; details: time > 6.0 hrs
# [20] = tested on: HCT-116; assay: Induction of cell cycle arrest in human HCT-116 cells assessed as S phase at 0.1 uM incubated for 24 hrs by flow cytometry analysis (Rvb=46.4%); assay type: functional
# [21] = molecular target: Fibroblast growth factor receptor 1 (Homo sapiens) (UniProt P11362); assay: Inhibition of FGFR1 (unknown origin) at 100 nM in the presence of ATP by Kinome scan method relative to control
# [22] = molecular target: cAMP-dependent protein kinase catalytic subunit alpha (Homo sapiens) (UniProt P17612); assay: Inhibition of PRKACA (unknown origin) at 1000 nM in the presence of ATP by Kinome scan method relative to control
# [23] = tested on: HCT-116; assay: Induction of apoptosis in human HCT-116 cells assessed as late apoptosis at 0.1 uM incubated for > 6 hrs by annexin V/PI staining based analysis (Rvb=6.12%); assay type: functional
# [24] = tested on: HCT-116; assay: Induction of cell cycle arrest in human HCT-116 cells assessed as S phase at 0.5 uM incubated for 24 hrs by flow cytometry analysis (Rvb=46.4%); assay type: functional
# [25] = tested on: HCT-116; assay: Induction of cell cycle arrest in human HCT-116 cells assessed as G0/G1 phase at 1 uM incubated for 6 hrs by flow cytometry analysis (Rvb=35.0%); assay type: functional
# [26] = molecular target: Serine/threonine-protein kinase Nek2 (Homo sapiens) (UniProt P51955); assay: Inhibition of NEK2 (unknown origin) at 1000 nM in the presence of ATP by Kinome scan method relative to control
# [27] = molecular target: SRSF protein kinase 2 (Homo sapiens) (UniProt P78362); assay: Inhibition of SRPK2 (unknown origin) at 1110 nM in the presence of ATP by Kinome scan method relative to control; details: time > 6.0 hrs
# [28] = tested on: HCT-116; assay: Induction of cell cycle arrest in human HCT-116 cells assessed as G2/M phase at 5 uM incubated for 24 hrs by flow cytometry analysis (Rvb=17.9%); assay type: functional
# [29] = molecular target: Tyrosine-protein kinase receptor UFO (Homo sapiens) (UniProt P30530); assay: Inhibition of AXL (unknown origin) at 100 nM in the presence of ATP by Kinome scan method relative to control
# [30] = molecular target: Serine/threonine-protein kinase B-raf (Homo sapiens) (UniProt P15056); assay: Inhibition of BRAF (unknown origin) at 100 nM in the presence of ATP by Kinome scan method relative to control
# [31] = tested on: HCT-116; assay: Induction of cell cycle arrest in human HCT-116 cells assessed as G0/G1 phase at 10 uM incubated for 6 hrs by flow cytometry analysis (Rvb=35.0%); assay type: functional
# [32] = Stability of compound in tissue culture medium assessed as remaining parent compound at 5.38 uM incubated for 24 hrs; assay type: physicochemical; details: read-out: Stability
# Dual specificity protein kinase CLK1 (Homo sapiens), sequence (P49759 whole entry, looked up, canonical isoform): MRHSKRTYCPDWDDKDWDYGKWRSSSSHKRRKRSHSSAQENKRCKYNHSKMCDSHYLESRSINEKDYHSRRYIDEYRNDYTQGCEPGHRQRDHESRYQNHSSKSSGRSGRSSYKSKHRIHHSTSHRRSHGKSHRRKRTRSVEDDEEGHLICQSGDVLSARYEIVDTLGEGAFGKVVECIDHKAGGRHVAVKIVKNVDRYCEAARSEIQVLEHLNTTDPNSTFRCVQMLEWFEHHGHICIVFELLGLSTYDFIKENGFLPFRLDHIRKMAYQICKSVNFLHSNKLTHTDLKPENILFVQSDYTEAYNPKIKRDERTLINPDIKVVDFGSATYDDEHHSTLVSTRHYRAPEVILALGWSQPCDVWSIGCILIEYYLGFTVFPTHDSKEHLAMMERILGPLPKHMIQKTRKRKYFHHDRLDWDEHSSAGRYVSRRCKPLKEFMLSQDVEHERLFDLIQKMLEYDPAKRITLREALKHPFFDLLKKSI
# Aurora kinase A (Homo sapiens), sequence (O14965 whole entry): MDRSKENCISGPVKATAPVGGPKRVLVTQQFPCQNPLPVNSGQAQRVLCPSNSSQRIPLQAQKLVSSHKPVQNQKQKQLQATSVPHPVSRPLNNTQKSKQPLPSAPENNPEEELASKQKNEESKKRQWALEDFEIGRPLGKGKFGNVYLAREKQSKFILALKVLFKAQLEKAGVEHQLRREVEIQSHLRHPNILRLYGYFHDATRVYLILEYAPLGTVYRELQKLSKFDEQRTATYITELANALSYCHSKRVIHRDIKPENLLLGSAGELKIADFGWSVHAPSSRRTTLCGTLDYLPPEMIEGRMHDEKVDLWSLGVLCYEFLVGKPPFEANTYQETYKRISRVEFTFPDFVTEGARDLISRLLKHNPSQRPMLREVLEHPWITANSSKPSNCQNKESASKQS
# Dual specificity tyrosine-phosphorylation-regulated kinase 4 (Homo sapiens), sequence (Q9NR20 whole entry): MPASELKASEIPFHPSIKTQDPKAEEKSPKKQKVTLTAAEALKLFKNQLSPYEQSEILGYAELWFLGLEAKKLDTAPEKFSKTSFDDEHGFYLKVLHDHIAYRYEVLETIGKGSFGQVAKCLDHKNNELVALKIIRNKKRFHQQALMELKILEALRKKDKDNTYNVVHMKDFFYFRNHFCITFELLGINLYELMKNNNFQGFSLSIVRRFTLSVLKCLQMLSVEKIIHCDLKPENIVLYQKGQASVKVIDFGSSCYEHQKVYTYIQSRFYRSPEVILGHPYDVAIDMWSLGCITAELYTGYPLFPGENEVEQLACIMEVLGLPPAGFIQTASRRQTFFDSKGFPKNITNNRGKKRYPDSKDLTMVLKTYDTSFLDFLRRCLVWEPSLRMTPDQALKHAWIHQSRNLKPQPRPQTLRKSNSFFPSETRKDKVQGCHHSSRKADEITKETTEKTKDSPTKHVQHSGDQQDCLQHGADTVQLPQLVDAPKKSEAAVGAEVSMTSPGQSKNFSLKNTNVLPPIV
# Serine/threonine-protein kinase Nek2 (Homo sapiens), sequence (P51955 whole entry): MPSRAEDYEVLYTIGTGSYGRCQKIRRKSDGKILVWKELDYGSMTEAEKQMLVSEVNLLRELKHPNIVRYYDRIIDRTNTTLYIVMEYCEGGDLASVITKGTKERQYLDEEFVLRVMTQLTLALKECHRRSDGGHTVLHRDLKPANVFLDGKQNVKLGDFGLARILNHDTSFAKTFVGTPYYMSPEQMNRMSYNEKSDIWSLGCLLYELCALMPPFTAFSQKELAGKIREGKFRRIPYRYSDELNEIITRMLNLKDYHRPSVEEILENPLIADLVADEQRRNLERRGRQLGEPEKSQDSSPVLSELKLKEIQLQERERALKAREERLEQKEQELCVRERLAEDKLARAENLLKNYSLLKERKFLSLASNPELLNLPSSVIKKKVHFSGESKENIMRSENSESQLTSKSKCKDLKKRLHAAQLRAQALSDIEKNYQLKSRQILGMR
# Fibroblast growth factor receptor 1 (Homo sapiens), sequence (P11362 22-822 limits assumed): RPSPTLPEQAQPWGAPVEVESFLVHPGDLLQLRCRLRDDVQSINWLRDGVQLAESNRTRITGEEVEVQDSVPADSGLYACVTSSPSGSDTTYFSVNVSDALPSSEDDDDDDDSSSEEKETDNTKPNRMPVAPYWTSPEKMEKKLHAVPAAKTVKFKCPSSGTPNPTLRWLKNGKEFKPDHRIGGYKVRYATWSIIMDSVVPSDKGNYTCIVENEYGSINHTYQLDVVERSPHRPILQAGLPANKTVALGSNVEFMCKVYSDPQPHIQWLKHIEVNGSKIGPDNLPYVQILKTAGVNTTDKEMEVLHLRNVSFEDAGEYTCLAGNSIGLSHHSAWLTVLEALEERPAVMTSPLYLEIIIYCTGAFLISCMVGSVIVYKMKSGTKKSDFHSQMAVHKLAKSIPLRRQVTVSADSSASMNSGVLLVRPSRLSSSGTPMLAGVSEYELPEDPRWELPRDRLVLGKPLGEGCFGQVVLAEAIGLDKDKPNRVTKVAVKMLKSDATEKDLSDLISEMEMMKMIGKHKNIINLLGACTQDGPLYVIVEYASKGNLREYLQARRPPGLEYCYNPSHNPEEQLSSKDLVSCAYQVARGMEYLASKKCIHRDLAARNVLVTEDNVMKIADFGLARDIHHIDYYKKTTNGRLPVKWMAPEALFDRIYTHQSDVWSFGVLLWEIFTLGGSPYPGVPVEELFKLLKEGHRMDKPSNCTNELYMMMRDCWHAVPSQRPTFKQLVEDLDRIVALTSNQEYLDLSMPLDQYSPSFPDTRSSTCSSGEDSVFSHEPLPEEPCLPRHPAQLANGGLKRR
# Dual specificity protein kinase CLK3 (Homo sapiens), sequence (P49761 whole entry, looked up): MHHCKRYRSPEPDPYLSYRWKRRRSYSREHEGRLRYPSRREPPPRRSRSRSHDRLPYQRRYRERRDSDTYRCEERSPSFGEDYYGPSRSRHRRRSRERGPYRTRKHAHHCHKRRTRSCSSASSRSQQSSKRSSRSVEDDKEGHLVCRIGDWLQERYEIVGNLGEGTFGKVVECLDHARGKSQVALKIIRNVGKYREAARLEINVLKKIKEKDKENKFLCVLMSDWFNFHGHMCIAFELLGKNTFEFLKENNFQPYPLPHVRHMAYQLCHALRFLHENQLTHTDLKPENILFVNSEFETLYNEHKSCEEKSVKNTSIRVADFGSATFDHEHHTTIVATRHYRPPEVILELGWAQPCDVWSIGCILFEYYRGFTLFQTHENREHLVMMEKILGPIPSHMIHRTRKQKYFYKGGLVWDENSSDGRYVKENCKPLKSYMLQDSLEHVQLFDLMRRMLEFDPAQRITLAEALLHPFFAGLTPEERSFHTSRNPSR
# Serine/threonine-protein kinase Nek1 (Homo sapiens), sequence (Q96PY6 whole entry): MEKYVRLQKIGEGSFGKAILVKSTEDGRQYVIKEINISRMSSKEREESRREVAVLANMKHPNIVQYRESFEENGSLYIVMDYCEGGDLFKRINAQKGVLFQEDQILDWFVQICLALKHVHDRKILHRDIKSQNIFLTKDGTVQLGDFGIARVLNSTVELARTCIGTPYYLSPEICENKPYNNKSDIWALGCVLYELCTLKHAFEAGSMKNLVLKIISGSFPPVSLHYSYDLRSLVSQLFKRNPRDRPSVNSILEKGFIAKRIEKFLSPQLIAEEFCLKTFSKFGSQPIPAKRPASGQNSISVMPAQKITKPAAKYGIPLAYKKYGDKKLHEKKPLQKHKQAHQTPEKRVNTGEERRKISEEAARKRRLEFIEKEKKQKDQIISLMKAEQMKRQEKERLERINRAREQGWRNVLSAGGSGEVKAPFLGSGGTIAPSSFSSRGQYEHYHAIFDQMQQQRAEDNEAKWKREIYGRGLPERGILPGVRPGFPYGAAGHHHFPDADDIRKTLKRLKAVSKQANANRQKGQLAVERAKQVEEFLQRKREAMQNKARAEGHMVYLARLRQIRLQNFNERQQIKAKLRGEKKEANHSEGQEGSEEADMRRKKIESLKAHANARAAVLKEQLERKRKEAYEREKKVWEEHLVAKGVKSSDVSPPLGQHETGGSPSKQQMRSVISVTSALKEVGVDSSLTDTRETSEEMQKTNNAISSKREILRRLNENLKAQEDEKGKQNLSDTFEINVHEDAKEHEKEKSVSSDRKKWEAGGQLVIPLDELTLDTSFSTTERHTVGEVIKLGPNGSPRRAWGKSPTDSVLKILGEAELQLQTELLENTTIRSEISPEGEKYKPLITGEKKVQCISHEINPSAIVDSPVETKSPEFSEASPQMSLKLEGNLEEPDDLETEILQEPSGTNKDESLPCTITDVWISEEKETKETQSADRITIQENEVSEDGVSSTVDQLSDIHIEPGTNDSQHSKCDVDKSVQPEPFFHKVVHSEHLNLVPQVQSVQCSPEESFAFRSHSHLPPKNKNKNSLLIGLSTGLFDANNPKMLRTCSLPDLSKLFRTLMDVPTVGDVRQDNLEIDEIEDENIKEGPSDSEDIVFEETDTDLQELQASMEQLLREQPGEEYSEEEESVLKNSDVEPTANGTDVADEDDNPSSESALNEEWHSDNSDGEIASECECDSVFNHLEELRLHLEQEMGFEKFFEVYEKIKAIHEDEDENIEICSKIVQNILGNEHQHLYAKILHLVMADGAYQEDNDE
# Mitogen-activated protein kinase 1 (Homo sapiens), sequence (P28482 whole entry): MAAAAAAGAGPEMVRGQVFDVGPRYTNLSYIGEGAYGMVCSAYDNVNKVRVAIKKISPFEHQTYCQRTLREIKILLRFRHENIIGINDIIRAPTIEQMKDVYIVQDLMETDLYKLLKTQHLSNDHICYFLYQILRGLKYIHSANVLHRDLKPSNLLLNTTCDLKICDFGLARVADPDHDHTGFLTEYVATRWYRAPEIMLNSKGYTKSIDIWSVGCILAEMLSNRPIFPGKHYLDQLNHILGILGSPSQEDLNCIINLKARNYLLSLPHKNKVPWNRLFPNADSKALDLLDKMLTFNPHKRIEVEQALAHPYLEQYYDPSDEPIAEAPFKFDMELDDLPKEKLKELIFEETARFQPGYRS
compound,measurement,setting,value
CN1CCN(C(=O)C(C)(C)c2ccc(C(=O)Nc3cn4cc(-c5ccncc5)ccc4n3)cc2)CC1 [T3-CLK],Activity,[1],45.5%
same,Activity,[2],20.4%
same,viability at 10 µM,[3],87.3%
same,inhibition,[4],Dose-Dependent Effect
same,Activity,[5],4.32%
same,inhibition,[6],-8%
same,inhibition,[7],-2%
same,Activity,[8],20.9%
same,inhibition,[9],Dose-Dependent Effect
same,inhibition,[10],4%
same,viability at 1 µM,[11],88.4%
same,inhibition,[12],1%
same,inhibition,[13],3%
same,Activity,[14],34.8%
same,inhibition,[15],5%
same,inhibition,[16],4%
same,inhibition,[17],25%
same,"remaining at 6 h, 5.44 µM",[18],98.9%
same,inhibition,[19],38%
same,Activity,[20],40.7%
same,inhibition,[21],4%
same,inhibition,[22],4%
same,Activity,[23],8.29%
same,Activity,[24],20.5%
same,Activity,[25],18.4%
same,inhibition,[26],24%
same,inhibition,[27],5%
same,Activity,[28],41.2%
same,inhibition,[29],-10%
same,inhibition,[30],9%
same,Activity,[31],28.4%
same,"remaining at 24 h, 5.38 µM",[32],98.8%
